# Source: ChEMBL document CHEMBL4825680, “Structure-based discovery of potent and selective small-molecule inhibitors targeting signal transducer and activator of transcription 3 (STAT3)” (Eur J Med Chem, 2021)
# Calls of active or inactive are those of the source. The rule behind the calls is not given here.
# What was measured:
# [1] = molecular target: T1, Signal transducer and activator of transcription 3 (Homo sapiens, UniProt P40763); experiment: Inhibition of STAT3 phosphorylation at Ser727 residue in human MDA-MB-231 cells at 3 uM after 3 hrs by Western blotting analysis; type: cell-based
# [2] = Toxicity in mouse xenografted with human MDA-MB-231-4175 cells assessed as morphological change in heart at 5 to 15 mg/kg, […] once daily for 20 days by HE staining based assay; type: organism-based; conditions: in vivo, iv, 480 h, dose 5-15 mg/kg, time 20 day
# Outline: (§1)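 Female NOD-SCID mice aged 4–5 weeks, given 2×10^6–3×10^6 MDA-MB-231-4175 cells subcutaneously in the flank. At about 100 mm³ tumour volume, randomised n=6/group: vehicle (PBS with 15% Cremophor EL), 5 or 15 mg/kg intraperitoneally daily. Killed at day 20; heart, liver, spleen, lung and kidney collected for morphological examination.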
# [3] = Induction of apoptosis in human MDA231-LM2-4175 cells assessed as early apoptotic cells at 3 uM after 48 hrs by Annexin-V-FITC/propidium iodide staining based flow cytometric analysis (reference value: 2.49%); type: functional
# MDA-MB-231 [4] = experiment: Induction of apoptosis in human MDA-MB-231 cells assessed as necrotic cells at 1 uM after 48 hrs by Annexin-V-FITC/propidium iodide staining based flow cytometric analysis (Rvb =0.543%); type: functional
# [5] = molecular target: T1, Signal transducer and activator of transcription 3; experiment: Inhibition of STAT3 in human MDA231-LM2-4175 cells assessed as downregulation of c-Myc expression at 0.3 to 3 uM after 24 hrs by western blot analysis; type: cell-based; conditions: dose 0.3-3 µM
# Outline: (§2)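 TNBC cells given vehicle (0.1% DMSO) or graded compound levels for 24 h, lysed in RIPA with PMSF and phosphatase inhibitors. BCA-quantified lysate (20–50 µg) run on SDS-PAGE, transferred to PVDF, blocked in 5% BSA. Probed overnight at 4 °C for Bcl-xL, Mcl-1 and c-Myc, with β-actin. HRP secondary, ECL detection. Three independent experiments.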
# MDA-MB-231 [6] = experiment: Antiproliferative activity against human MDA-MB-231 cells; type: functional, cell-based
# [7] = Tmax in Sprague-Dawley rat at 10 mg/kg, po measured up to 24 hrs by LC-MS/MS analysis; type: ADME, organism-based; conditions: in vivo
# Outline: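 Male SD rats dosed orally at 10 mg/kg in DMSO/0.5% HPMC (5/95, v/v). Blood drawn at 0.25, 0.5, 1, 2, 4, 8 and 24 h for plasma. Plasma analysed by LC-MS/MS on a UPLC BEH phenyl column with 0.1% formic acid water/acetonitrile.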
# [8] = Antitumor activity against human MDA231-LM2-4175 cells xenografted in mouse assessed as tumor growth inhibition at 15 mg/kg, iv administered once daily for 20 days; type: functional; conditions: MDA231-LM2-4175, iv, 480 h, time 20 day, read-out: TGI
# [9] = Toxicity in mouse xenografted with human MDA-MB-231-4175 cells assessed as morphological change in kidney at 5 to 15 mg/kg, […] once daily for 20 days by HE staining based assay; type: organism-based; conditions: in vivo, iv, 480 h, dose 5-15 mg/kg, time 20 day; outline: as §1
# [10] = molecular target: T1, Signal transducer and activator of transcription 3; experiment: Inhibition of STAT3 in human MDA-MB-468 cells assessed as downregulation of Mcl-1 expression at 0.3 to 3 uM after 24 hrs by western blot analysis; type: cell-based; conditions: dose 0.3-3 µM; outline: as §2
# [11] = molecular target: T1, Signal transducer and activator of transcription 3; experiment: Inhibition of STAT3 phosphorylation at Tyr705 residue in human MDA-MB-231 cells after 3 hrs by Western blotting analysis; type: cell-based; conditions: dose 0.3-3 µM
# [12] = molecular target: T1, Signal transducer and activator of transcription 3; experiment: Inhibition of STAT3 phosphorylation at Ser727 residue in human MDA-MB-468 cells at 3 uM after 3 hrs by Western blotting analysis; type: cell-based
# MDA231-LM2-4175 [13] = experiment: Induction of apoptosis in human MDA231-LM2-4175 cells assessed as increase in PARP cleavage at 1 uM after 48 hrs by Western blot analysis; type: functional, cell-based
# Outline: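 Breast cancer cells given vehicle (0.1% DMSO) or compound, then lysed in RIPA buffer with PMSF and phosphatase inhibitors. BCA-quantified lysate (20–50 µg) run on 8 or 12% SDS-PAGE and transferred to PVDF. Blocked in 5% BSA, probed overnight at 4 °C for PARP and cleaved caspase-7, HRP secondary, ECL detection. β-actin as loading control.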
# MDA-MB-231 [14] = experiment: Induction of apoptosis in human MDA-MB-231 cells assessed as necrotic cells at 3 uM after 48 hrs by Annexin-V-FITC/propidium iodide staining based flow cytometric analysis (Rvb =0.543%); type: functional
# [15] = AUC(0 to last) in Sprague-Dawley rat at 10 mg/kg, po measured up to 24 hrs by LC-MS/MS analysis; type: ADME, organism-based; design: route oral, dose 10 mg/kg, time <=24; conditions: in vivo
# Outline: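 Male SD rats given a single oral dose of 10 mg/kg in DMSO/0.5% HPMC (5/95, v/v). Blood was drawn at 0.25, 0.5, 1, 2, 4, 8 and 24 h, and plasma was analysed by LC-MS/MS on a BEH phenyl column with a formic acid water/acetonitrile mobile phase.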
# [16] = molecular target: T1, Signal transducer and activator of transcription 3; experiment: Inhibition of STAT3 in human MDA-MB-468 cells assessed as downregulation of Bcl-xL expression at 0.3 to 3 uM after 24 hrs by western blot analysis; type: cell-based; conditions: dose 0.3-3 µM; outline: as §2
# MDA231-LM2-4175 [17] = experiment: Inhibition of cell migration in human MDA231-LM2-4175 cells incubated for 12 to 96 hrs by wound healing assay; type: functional, cell-based; conditions: dose 0.3-3 µM, time 12-96 hrs
# Outline: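 Cells grown to 100% confluence, then scratched with a pipette tip. Treated with 0–3 μM until vehicle-treated cells had migrated into the scratch. Images taken by microscope after about 12–96 h. Triplicate experiments.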
# [18] = Toxicity in NOD/SCID mouse xenografted with patient-derived breast cancer cells assessed as morphological change in lung at 5 to 15 mg/kg, […] once daily for 20 days by HE staining based assay; type: organism-based; conditions: in vivo, iv, dose 5-15 mg/kg, time 20 day
# Outline: as §1, with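 “implanted” for “aged 4–5 weeks, given 2×10^6–3×10^6 MDA-MB-231-4175 cells”, “flank with about 2 mm³ TNBC PDX fragments.” for “flank.”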
# [19] = molecular target: T1, Signal transducer and activator of transcription 3; experiment: Inhibition of Flag-tagged STAT3 dimerization (unknown origin) expressed in HEK293T cells after 24 hrs by confocal microscopic analysis; type: cell-based; conditions: dose 1-3 µM
# Outline: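 HEK-293T cells transfected with HA-STAT3 and Flag-STAT3. After 24 h, treated with vehicle (0.1% DMSO) or compound for 24 h, with IL-6 100 ng/mL added for 30 min. Fixed in paraformaldehyde, permeabilised with Triton X-100, stained with anti-HA and anti-Flag plus Alexa 488/555 secondaries and DAPI. Confocal imaging for colocalisation.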
# T1 sequence (P40763 whole entry): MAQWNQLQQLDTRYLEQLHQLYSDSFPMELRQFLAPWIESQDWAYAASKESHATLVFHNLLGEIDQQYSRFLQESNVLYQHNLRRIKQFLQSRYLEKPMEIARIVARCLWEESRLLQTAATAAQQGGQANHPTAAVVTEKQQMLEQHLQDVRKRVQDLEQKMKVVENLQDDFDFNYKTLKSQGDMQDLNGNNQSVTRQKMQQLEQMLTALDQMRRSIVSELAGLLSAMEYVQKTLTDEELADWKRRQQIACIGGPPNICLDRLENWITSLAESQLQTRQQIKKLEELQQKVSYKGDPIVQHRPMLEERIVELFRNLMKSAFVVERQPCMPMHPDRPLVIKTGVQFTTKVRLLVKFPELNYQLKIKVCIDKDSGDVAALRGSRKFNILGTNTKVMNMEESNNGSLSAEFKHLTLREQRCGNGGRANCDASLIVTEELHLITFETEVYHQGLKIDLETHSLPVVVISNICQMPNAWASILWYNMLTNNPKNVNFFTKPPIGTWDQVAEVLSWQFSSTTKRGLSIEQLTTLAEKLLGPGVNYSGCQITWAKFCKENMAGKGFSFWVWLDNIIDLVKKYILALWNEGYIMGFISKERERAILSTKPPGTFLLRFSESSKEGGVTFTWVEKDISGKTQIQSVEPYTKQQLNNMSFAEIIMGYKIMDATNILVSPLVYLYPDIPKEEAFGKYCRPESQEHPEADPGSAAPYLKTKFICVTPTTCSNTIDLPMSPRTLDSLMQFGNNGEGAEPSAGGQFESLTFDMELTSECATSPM
structure (smiles),measurement,setting,value
O=C(Cc1c(-c2ccccc2)nc2ccccn12)Nc1ccc2c(c1)S(=O)(=O)C=C2,inhibition,[1],Active
same,Activity,[2],Non-Toxic
same,Activity,[3],9.5%
same,Activity,MDA-MB-231 [4],1.57%
same,inhibition,[5],Active
same,IC50,MDA-MB-231 [6],1200 nM
same,Tmax,[7],1.67 h
same,inhibition in vivo at 15 mg/kg,[8],40.2%
same,Activity,[9],Non-Toxic
same,inhibition,[10],Active
same,inhibition,[11],Dose-Dependent Effect
same,inhibition,[12],inactive
same,Activity,MDA231-LM2-4175 [13],Active
same,Activity,MDA-MB-231 [14],2.09%
same,AUC(0-t) at 24 h,[15],54.6 ng·h/mL
same,inhibition,[16],Active
same,inhibition,MDA231-LM2-4175 [17],Dose-Dependent Effect
same,Activity,[18],Non-Toxic
same,inhibition,[19],Dose-Dependent Effect
